Only some compounds are listed: those with a hit (about 2.8% of all), similar ones and a draw of the others.
Calb biofilm kill = mixture kills Candida albicans biofilm cells; C. albicans biofilm persisters + clotrimazole, fluorescence viability; primary screen in compound mixtures of four per well; inhibition, % at 7.6 µM; actives 0.02% (n = 120,000); AID 1242;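 active = inhibition above 30.3% in the primary screen of four-compound pools, then above 30% when the compound was retested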;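 note: compounds exposed to preformed 24 h biofilms for 48 h; 0% = untreated biofilm control and 100% = clotrimazole plus chlorhexidine kill blank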
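Assay system: C. albicans biofilms / Medium: RPMI/MOPS medium, pH 7.0 / Schedule: biofilm formation 24 h, compound exposure 48 h, 37 °C / Measured by: Alamar Blue fluorescence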
Mcl1-Bid inh = Mcl-1/Bid interaction inhibition; Q07820; TR-FRET Mcl-1/Bid-Dy647 peptide binding, 1536-well; inhibition, % at 21.7 µM; actives 0.97% (n = 220,000);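 active = compounds that cut the binding signal by more than half at the single screening dose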;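 note: His-tagged Mcl-1 with europium anti-His antibody binding Bid BH3 peptide; 0% = Mcl-1 plus peptide wells and 100% = peptide-only wells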
Target sequence (Q07820 whole entry, looked up): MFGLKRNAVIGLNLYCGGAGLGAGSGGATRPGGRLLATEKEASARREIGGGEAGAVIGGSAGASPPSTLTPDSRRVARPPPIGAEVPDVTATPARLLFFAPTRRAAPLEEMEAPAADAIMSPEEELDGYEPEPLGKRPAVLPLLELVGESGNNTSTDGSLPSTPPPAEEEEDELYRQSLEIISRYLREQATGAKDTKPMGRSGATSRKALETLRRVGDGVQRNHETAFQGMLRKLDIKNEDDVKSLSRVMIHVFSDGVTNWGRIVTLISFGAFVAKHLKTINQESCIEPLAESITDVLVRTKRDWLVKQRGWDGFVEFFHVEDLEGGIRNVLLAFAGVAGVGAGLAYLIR
Mcl1-Noxa inh = Mcl-1/Noxa interaction inhibition. actives 1.5% (n = 220,000). AID 1022. Q07820. TR-FRET Mcl-1/Noxa peptide binding, 2 h. inhibition, % at 21.7 µM;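 active = compounds that cut the protein-peptide binding signal by more than 50% relative to plate controls in a single-dose test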;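 note: His-tagged Mcl-1 with rhodamine Noxa BH3 peptide and terbium anti-His antibody; 0% = Mcl-1 plus Noxa peptide wells and 100% = peptide-only wells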
Bim-Mcl-1 = disrupts Bim peptide binding to human Mcl-1 | inhibition, % at 10 µM | actives 0.1% (n = 190,000) | Q07820 | Bead-based flow cytometry, Bim peptide-Mcl-1 binding; in the data active = inhibition above about 40%;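 note: 0% = no compound tracer wells and 100% = peptide blocker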
Arbovirus inh = blocks arbovirus infection; actives 0.37% (n = 200,000); inhibition, % at 10 µM; arbovirus infection cell-based antiviral screen; in the data active = inhibition above about 30%
Calpain2 inh = blocks pig calpain II enzyme activity | AID 1236 | inhibition, % at 16 µM | actives 0.37% (n = 220,000) | purified calpain II, fluorogenic peptide substrate, 30 min;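 active = inhibition above about 50%, limit read from the data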
Starred values were filed as active, the others as inactive.

Cc1ccc(C(=O)OCC(=O)NC2CCCCC2)s1 was read as Calb biofilm kill 15, Mcl1-Bid inh -25, Mcl1-Noxa inh 3, Bim-Mcl-1 0, Arbovirus inh 4 and Calpain2 inh -11.
`COc1ccc(COC(=O)NNC(=O)c2ccccc2Cl)cc1` gave Mcl1-Bid inh -8, Mcl1-Noxa inh -25, Bim-Mcl-1 47*, Arbovirus inh 2 and Calpain2 inh 24.
N#Cc1cc(C#N)c(N2CCN(c3ccccn3)CC2)nc1N was read as Mcl1-Bid inh -29, Mcl1-Noxa inh 12, Bim-Mcl-1 -4, Arbovirus inh -4 and Calpain2 inh 22.
Cc1[nH]c(=O)[nH]c(=O)c1S(=O)(=O)NCCc1ccc(S(N)(=O)=O)cc1 was read as Mcl1-Bid inh -14, Mcl1-Noxa inh 58*, Bim-Mcl-1 0, Arbovirus inh 6 and Calpain2 inh -5.
For Clc1ccc(CN(Cc2ccc(Cl)cc2)c2nn[nH]n2)cc1 the results were Calb biofilm kill 18, Mcl1-Bid inh 19, Mcl1-Noxa inh 5, Bim-Mcl-1 -4, Arbovirus inh 38* and Calpain2 inh -13.
For COc1ccc(/C=N/NS(=O)(=O)c2ccccc2)cc1OC(=O)c1ccc(C)cc1 the results were Mcl1-Bid inh 86*, Mcl1-Noxa inh 23, Bim-Mcl-1 0, Arbovirus inh -5 and Calpain2 inh -15.
For CN(C)c1ccc(NC(=O)Nc2cccc(Cl)c2)cc1 the results were Mcl1-Bid inh 1, Mcl1-Noxa inh 76*, Bim-Mcl-1 -5, Arbovirus inh -17 and Calpain2 inh 36.
Cc1ccc2nc(NC(=O)c3ccc(N4C(=O)CCC4=O)cc3)sc2c1 was read as Calb biofilm kill 24, Mcl1-Bid inh 0, Mcl1-Noxa inh 58*, Bim-Mcl-1 1, Arbovirus inh 10 and Calpain2 inh -42.
CCOC(=O)c1c(-c2ccc(C)cc2)csc1NC(=O)C1CC=CCC1C(=O)O (stereo not drawn) was read as Mcl1-Bid inh -29, Mcl1-Noxa inh 10, Bim-Mcl-1 -2, Arbovirus inh 35* and Calpain2 inh -27.
Screening Cc1cc(C(=O)NCCCN(C)C)c2ccccc2n1 returned Calb biofilm kill 7, Mcl1-Bid inh 2, Mcl1-Noxa inh 1, Bim-Mcl-1 52*, Arbovirus inh 1 and Calpain2 inh 26.
Screening COc1ccc(/C=N/NC(=O)c2ccccc2O)cc1Cn1cc([N+](=O)[O-])cn1 returned Calb biofilm kill 4, Mcl1-Bid inh -70, Mcl1-Noxa inh 26 and Calpain2 inh -21.
Screening O=C(CS(=O)CC(=O)N(c1ccccc1)C(C(=O)NC1CCCCC1)c1ccco1)Nc1ccc(F)cc1 (stereo not drawn) returned Calb biofilm kill 10, Mcl1-Bid inh -32, Mcl1-Noxa inh 13, Bim-Mcl-1 1, Arbovirus inh 8 and Calpain2 inh -5.
`CC1CCCCN1CCCNC(=O)c1cc(Br)c(Br)[nH]1` (stereo not drawn) gave Calb biofilm kill 9, Mcl1-Bid inh -46, Mcl1-Noxa inh 17, Bim-Mcl-1 -4, Arbovirus inh -6 and Calpain2 inh -4.
For CCCCOc1ccc(C2CCC(C(C)=O)C(C)C2)cc1 (stereo not drawn) the results were Calb biofilm kill 7, Mcl1-Bid inh -6, Mcl1-Noxa inh 6 and Calpain2 inh -1.
`CCOc1ccc(S(=O)(=O)NC(C)C)cc1C(N)=O` gave Calb biofilm kill 10, Mcl1-Bid inh -11, Mcl1-Noxa inh 1, Bim-Mcl-1 0, Arbovirus inh 4 and Calpain2 inh -16.
COC(=O)/C=C/c1sc2nc(C)cc(C)c2c1N=CN(C)C was read as Calb biofilm kill 2, Mcl1-Bid inh -39, Mcl1-Noxa inh 3, Bim-Mcl-1 -2, Arbovirus inh 45* and Calpain2 inh -59.
`Cc1ccc(S(=O)(=O)c2nc(NN(C)C)sc2Cl)cc1` gave Calb biofilm kill 27, Mcl1-Bid inh -14, Mcl1-Noxa inh 10, Bim-Mcl-1 -2, Arbovirus inh 12 and Calpain2 inh 18.
`Cc1nn(CC(O)COc2ccc3c(c2)CCC3)c(C)c1Br` (stereo not drawn) gave Mcl1-Bid inh 3, Mcl1-Noxa inh 6, Bim-Mcl-1 -3, Arbovirus inh 5 and Calpain2 inh -16.
`Cc1ccccc1C(=O)Oc1ccc(Sc2ccc(O)cc2)cc1` gave Mcl1-Bid inh 5, Mcl1-Noxa inh 16, Bim-Mcl-1 0, Arbovirus inh -18 and Calpain2 inh 113*.
Screening Cc1cc(Cl)ccc1OCCCC(N)=O returned Mcl1-Bid inh -10, Mcl1-Noxa inh 71*, Bim-Mcl-1 -2, Arbovirus inh 10 and Calpain2 inh -3.
`CCN1CCCc2cc(CN(CCN3CCOCC3)C(=S)Nc3ccccc3OC)ccc21` gave Calb biofilm kill 0, Mcl1-Bid inh -61, Mcl1-Noxa inh 60*, Bim-Mcl-1 -2, Arbovirus inh 5 and Calpain2 inh 15.
For CCCCC(=O)Nc1ccccc1CC the results were Calb biofilm kill 19, Mcl1-Bid inh -14, Mcl1-Noxa inh 18 and Calpain2 inh -8.
Screening Oc1ccc(/C=N/n2cc(-c3ccccc3)[nH]c2=S)cc1 returned Calb biofilm kill 1, Mcl1-Bid inh -41, Mcl1-Noxa inh 73*, Bim-Mcl-1 -9, Arbovirus inh 3 and Calpain2 inh -9.
O=C(CNS(=O)(=O)c1ccc(C(=O)N2CCCCC2)cc1)N1CCCCC1 was read as Mcl1-Bid inh -8, Mcl1-Noxa inh 8, Bim-Mcl-1 -5, Arbovirus inh 8 and Calpain2 inh -7.
For COc1ccc(OC)c(C2=NOC(C(=O)NCc3cccs3)C2)c1 (stereo not drawn) the results were Calb biofilm kill 12, Mcl1-Bid inh 1, Mcl1-Noxa inh 46, Bim-Mcl-1 0, Arbovirus inh -16 and Calpain2 inh -24.
`CCN(CC)c1ccc(NC(=O)COC(=O)c2ccc3ccccc3n2)cc1` gave Mcl1-Bid inh -20, Mcl1-Noxa inh 57*, Bim-Mcl-1 -7, Arbovirus inh 3 and Calpain2 inh 5.
Screening CC1CCc2c(C(=O)Nc3ccc(N4CCOCC4)cc3)csc2C1 (stereo not drawn) returned Calb biofilm kill 6, Mcl1-Bid inh -3, Mcl1-Noxa inh 67*, Bim-Mcl-1 -1, Arbovirus inh -16 and Calpain2 inh -25.
`Cc1cc(Cl)ccc1OCC(=O)N/N=C1\CC2C=CCC12` (stereo not drawn) gave Calb biofilm kill 13, Mcl1-Bid inh -7, Mcl1-Noxa inh 7, Bim-Mcl-1 -7, Arbovirus inh 0 and Calpain2 inh 8.
For O=C(CC1S/C(=N/N=C/c2cccs2)NC1=O)Nc1ccc(Cl)cc1 (stereo not drawn) the results were Calb biofilm kill 11, Mcl1-Bid inh -3, Mcl1-Noxa inh -13, Bim-Mcl-1 -1, Arbovirus inh -11 and Calpain2 inh 26.

Compound activity: PubChem, several laboratories
